Results taken from ChEMBL document CHEMBL3124940, “Design, synthesis and biological evaluation of D-ring opened galantamine analogs as multifunctional anti-Alzheimer agents” (Eur J Med Chem, 2014).

Assays:
[1] = molecular target: Acetylcholinesterase (Electrophorus electricus, UniProt O42275); test: Inhibition of electric eel AChE using acetylthiocholine iodide as substrate preincubated for 5 mins followed by substrate addition measured after 5 mins by Ellman's method
[2] = molecular target: Cholinesterase (Equus caballus, UniProt P81908); test: Inhibition of equine serum BChE using butyrylthiocholine iodide as substrate preincubated for 5 mins followed by substrate addition measured after 5 mins by Ellman's method
Cholinesterase, sequence (P81908 whole entry): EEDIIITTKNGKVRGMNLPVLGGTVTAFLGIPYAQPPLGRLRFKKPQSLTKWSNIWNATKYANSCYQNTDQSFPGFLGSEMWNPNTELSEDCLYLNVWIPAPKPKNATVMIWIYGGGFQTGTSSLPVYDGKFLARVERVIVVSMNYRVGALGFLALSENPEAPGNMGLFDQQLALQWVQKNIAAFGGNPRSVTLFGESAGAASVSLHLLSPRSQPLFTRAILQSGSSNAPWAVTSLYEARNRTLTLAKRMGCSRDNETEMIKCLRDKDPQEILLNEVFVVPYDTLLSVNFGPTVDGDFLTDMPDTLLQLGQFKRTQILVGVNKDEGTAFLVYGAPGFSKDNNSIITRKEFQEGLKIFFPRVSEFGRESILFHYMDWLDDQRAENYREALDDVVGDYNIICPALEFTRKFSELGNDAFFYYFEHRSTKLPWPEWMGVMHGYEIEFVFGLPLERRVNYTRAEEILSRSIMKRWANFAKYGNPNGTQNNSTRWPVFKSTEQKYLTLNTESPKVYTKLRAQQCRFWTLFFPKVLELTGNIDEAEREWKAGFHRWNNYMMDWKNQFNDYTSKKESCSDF
How it was run: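 Ellman's method with equine serum BChE and butyrylthiocholine iodide; DTNB read-out at 412 nm, 25 °C. Phosphate buffer pH 8.0. At least five concentrations (normally 10^-4 to 10^-9 M), each in triplicate, to build the inhibition curve. Data are means of at least three determinations.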

[3] = Selectivity ratio of IC50 for electric eel AChE to IC50 for equine serum BChE
How it was run: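 AChE is electric eel Type VI-S with acetylthiocholine; BChE is equine serum with butyrylthiocholine. At least five concentrations, each in triplicate. Ratio = IC50(AChE)/IC50(BChE).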

[4] = test system: Rattus norvegicus; test: Toxicity in Wistar rat assessed as lipidperoxidation product level in kidney at 6 umol/100 g body weight, ip by fluorometric analysis relative to control; assay type: organism-based; details: in vivo
How it was run: (§1)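 Rats dosed i.p.; tissues taken after 24 h. For GSH/GSSG, tissue homogenized in 11 volumes of 0.2 M sodium phosphate (5 mM EDTA, pH 8.0) plus 4 volumes of 25% metaphosphoric acid and centrifuged 12 000 × g, 4 °C, 30 min; supernatant read photometrically (GSH) or fluorometrically (GSSG). Lipid peroxidation products measured as TBARS in 19-volume ice-cold saline homogenates, fluorometrically.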

[5] = test system: Rattus norvegicus; test: Toxicity in Wistar rat assessed as lipidperoxidation product level in kidney at 1 umol/100 g body weight, ip by fluorometric analysis relative to control; assay type: organism-based; details: in vivo; how it was run: as §1
[6] = test system: Rattus norvegicus; test: Toxicity in Wistar rat assessed as total glutathione level in kidney at 6 umol/100 g body weight, ip by fluorometric analysis relative to control; assay type: organism-based; details: in vivo; how it was run: as §1
[7] = test system: Rattus norvegicus; test: Toxicity in Wistar rat assessed as total glutathione level in kidney at 1 umol/100 g body weight, ip by fluorometric analysis relative to control; assay type: organism-based; details: in vivo; how it was run: as §1
[8] = test system: Rattus norvegicus; test: Toxicity in Wistar rat assessed as GSSG level in kidney at 6 umol/100 g body weight, ip by fluorometric analysis relative to control; assay type: organism-based; details: in vivo; how it was run: as §1
[9] = test system: Rattus norvegicus; test: Toxicity in Wistar rat assessed as GSSG level in kidney at 1 umol/100 g body weight, ip by fluorometric analysis relative to control; assay type: organism-based; details: in vivo; how it was run: as §1
[10] = test system: Rattus norvegicus; test: Toxicity in Wistar rat assessed as GSH level in kidney at 6 umol/100 g body weight, ip by fluorometric analysis relative to control; assay type: organism-based; details: in vivo
[11] = test system: Rattus norvegicus; test: Toxicity in Wistar rat assessed as GSH level in kidney at 1 umol/100 g body weight, ip by fluorometric analysis relative to control; assay type: organism-based; details: in vivo
[12] = test system: Rattus norvegicus; test: Toxicity in Wistar rat assessed as kidney weight at 6 umol/100 g body weight, ip relative to control; assay type: organism-based; details: in vivo
[13] = test system: Rattus norvegicus; test: Toxicity in Wistar rat assessed as kidney weight at 1 umol/100 g body weight, ip relative to control; assay type: organism-based; details: in vivo
[14] = test system: Rattus norvegicus; test: Toxicity in Wistar rat assessed as lipidperoxidation product level in brain at 6 umol/100 g body weight, ip by fluorometric analysis relative to control; assay type: organism-based; details: in vivo; how it was run: as §1
[15] = test system: Rattus norvegicus; test: Toxicity in Wistar rat assessed as lipidperoxidation product level in brain at 1 umol/100 g body weight, ip by fluorometric analysis relative to control; assay type: organism-based; details: in vivo; how it was run: as §1
[16] = test system: Rattus norvegicus; test: Toxicity in Wistar rat assessed as total glutathione level in brain at 6 umol/100 g body weight, ip by fluorometric analysis relative to control; assay type: organism-based; details: in vivo; how it was run: as §1
[17] = test system: Rattus norvegicus; test: Toxicity in Wistar rat assessed as total glutathione level in brain at 1 umol/100 g body weight, ip by fluorometric analysis relative to control; assay type: organism-based; details: in vivo; how it was run: as §1
[18] = test system: Rattus norvegicus; test: Toxicity in Wistar rat assessed as GSSG level in brain at 6 umol/100 g body weight, ip by fluorometric analysis relative to control; assay type: organism-based; details: in vivo; how it was run: as §1
[19] = test system: Rattus norvegicus; test: Toxicity in Wistar rat assessed as GSSG level in brain at 1 umol/100 g body weight, ip by fluorometric analysis relative to control; assay type: organism-based; details: in vivo; how it was run: as §1
[20] = test system: Rattus norvegicus; test: Toxicity in Wistar rat assessed as GSH level in brain at 6 umol/100 g body weight, ip by fluorometric analysis relative to control; assay type: organism-based; details: in vivo
[21] = test system: Rattus norvegicus; test: Toxicity in Wistar rat assessed as GSH level in brain at 1 umol/100 g body weight, ip by fluorometric analysis relative to control; assay type: organism-based; details: in vivo
[22] = test system: Rattus norvegicus; test: Toxicity in Wistar rat assessed as brain weight at 6 umol/100 g body weight, ip relative to control; assay type: organism-based; details: in vivo
[23] = test system: Rattus norvegicus; test: Toxicity in Wistar rat assessed as brain weight at 1 umol/100 g body weight, ip relative to control; assay type: organism-based; details: in vivo
[24] = test system: Rattus norvegicus; test: Toxicity in Wistar rat assessed as ethoxyresorufin-O-deethylation activity in liver measured as resorufin level at 6 umol/100 g body weight, ip by fluorometric analysis relative to control; assay type: organism-based; details: in vivo
How it was run: (§2)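 Rats dosed i.p.; after 24 h, liver homogenized 1:3 w/v in 0.1 M sodium phosphate pH 7.4 and centrifuged at 9000 × g, 4 °C, 20 min. Supernatant protein determined by the Biuret method. Ethoxyresorufin-O-deethylation measured fluorometrically as resorufin formed.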

[25] = test system: Rattus norvegicus; test: Toxicity in Wistar rat assessed as ethoxyresorufin-O-deethylation activity in liver measured as resorufin level at 1 umol/100 g body weight, ip by fluorometric analysis relative to control; assay type: organism-based; details: in vivo; how it was run: as §2
[26] = test system: Rattus norvegicus; test: Toxicity in Wistar rat assessed as ethoxycoumarin-O-deethylation activity in liver measured as 7-hydroxycoumarin level at 6 umol/100 g body weight, ip by fluorometric analysis relative to control; assay type: organism-based; details: in vivo
[27] = test system: Rattus norvegicus; test: Toxicity in Wistar rat assessed as ethoxycoumarin-O-deethylation activity in liver measured as 7-hydroxycoumarin level at 1 umol/100 g body weight, ip by fluorometric analysis relative to control; assay type: organism-based; details: in vivo
[28] = test system: Rattus norvegicus; test: Toxicity in Wistar rat assessed as ethylmorphine-N-demethylation activity in liver measured as formaldehyde level at 6 umol/100 g body weight, ip by photometric analysis relative to control; assay type: organism-based; details: in vivo
[29] = test system: Rattus norvegicus; test: Toxicity in Wistar rat assessed as ethylmorphine-N-demethylation activity in liver measured as formaldehyde level at 1 umol/100 g body weight, ip by photometric analysis relative to control; assay type: organism-based; details: in vivo
[30] = test system: Rattus norvegicus; test: Toxicity in Wistar rat assessed as protein content in liver at 6 umol/100 g body weight, ip by Biuret method relative to control; assay type: organism-based; details: in vivo; how it was run: as §2
[31] = test system: Rattus norvegicus; test: Toxicity in Wistar rat assessed as protein content in liver at 1 umol/100 g body weight, ip by Biuret method relative to control; assay type: organism-based; details: in vivo; how it was run: as §2
[32] = test system: Rattus norvegicus; test: Toxicity in Wistar rat assessed as lipidperoxidation product level in liver at 6 umol/100 g body weight, ip relative to control; assay type: organism-based; details: in vivo
[33] = test system: Rattus norvegicus; test: Toxicity in Wistar rat assessed as lipidperoxidation product level in liver at 1 umol/100 g body weight, ip relative to control; assay type: organism-based; details: in vivo
[34] = test system: Rattus norvegicus; test: Toxicity in Wistar rat assessed as total glutathione level in liver at 6 umol/100 g body weight, ip by fluorometric analysis relative to control; assay type: organism-based; details: in vivo
How it was run: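 Rats were dosed, killed 24 h later, and liver and other tissues were taken. Samples were homogenized in 11 vol 0.2 M sodium phosphate (5 mM EDTA, pH 8.0) plus 4 vol 25% metaphosphoric acid, then spun at 12 000 × g, 4 °C, 30 min. GSH was read photometrically and GSSG fluorometrically in the supernatant, alongside total glutathione.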

[35] = test system: Rattus norvegicus; test: Toxicity in Wistar rat assessed as total glutathione level in liver at 1 umol/100 g body weight, ip by fluorometric analysis relative to control; assay type: organism-based; details: in vivo; how it was run: as §1
[36] = test system: Rattus norvegicus; test: Toxicity in Wistar rat assessed as GSSG level in liver at 6 umol/100 g body weight, ip by fluorometric analysis relative to control; assay type: organism-based; details: in vivo; how it was run: as §1
[37] = test system: Rattus norvegicus; test: Toxicity in Wistar rat assessed as GSSG level in liver at 1 umol/100 g body weight, ip by fluorometric analysis relative to control; assay type: organism-based; details: in vivo; how it was run: as §1
[38] = test system: Rattus norvegicus; test: Toxicity in Wistar rat assessed as GSH level in liver at 6 umol/100 g body weight, ip by fluorometric analysis relative to control; assay type: organism-based; details: in vivo
[39] = test system: Rattus norvegicus; test: Toxicity in Wistar rat assessed as GSH level in liver at 1 umol/100 g body weight, ip by fluorometric analysis relative to control; assay type: organism-based; details: in vivo
[40] = test system: Rattus norvegicus; test: Toxicity in Wistar rat assessed as liver weight at 6 umol/100 g body weight, ip relative to control; assay type: organism-based; details: in vivo
[41] = test system: Rattus norvegicus; test: Toxicity in Wistar rat assessed as liver weight at 1 umol/100 g body weight, ip relative to control; assay type: organism-based; details: in vivo
[42] = test system: Rattus norvegicus; test: Toxicity in Wistar rat assessed as body weight at 6 umol/100 g body weight, ip relative to control; assay type: organism-based; details: in vivo
[43] = test system: Rattus norvegicus; test: Toxicity in Wistar rat assessed as body weight at 1 umol/100 g body weight, ip relative to control; assay type: organism-based; details: in vivo
[44] = test system: Rattus norvegicus; test: Toxicity in Wistar rat assessed as change in movement at 1 umol/100 g body weight, ip; assay type: organism-based; details: in vivo
[45] = test system: Rattus norvegicus; test: Antialzheimer activity in Wistar rat scopolamine-induced cognition impairment model assessed as total exploration time at 1 umol/100 g body weight, ip treated for 5 mins prior to scopolamine-challenge by eight-arm radial maze test relative to control; assay type: functional
How it was run: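 Female 60-day-old Wistar rats (Han:Wist) trained in an eight-arm radial maze to error-free trials under 60 s on three consecutive days; each animal served as its own control. Test agent given i.p. in saline 5 min before scopolamine (0.05 mg/100 g b. wt., i.p. in saline). Errors plus baits not found after 10 min, and total searching time, recorded before and 20, 60, 120 min after scopolamine; n = 14, mean ± SEM.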

[46] = test system: Rattus norvegicus; test: Toxicity in Wistar rat scopolamine-induced cognition impairment model assessed as change in movement at 1 umol/100 g body weight, ip; assay type: organism-based; details: in vivo
How it was run: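 60-day-old female Wistar rats were trained in an eight-arm radial maze to no errors in under 60 s on 3 consecutive days; each rat served as its own control. Compound in saline was given i.p., then scopolamine (0.05 mg/100 g, saline, i.p.) 5 min later. Errors plus baits not found after 10 min and total searching time were recorded before and 20, 60 and 120 min after scopolamine; n = 14, mean ± SEM.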

Acetylcholinesterase, sequence (O42275 whole entry): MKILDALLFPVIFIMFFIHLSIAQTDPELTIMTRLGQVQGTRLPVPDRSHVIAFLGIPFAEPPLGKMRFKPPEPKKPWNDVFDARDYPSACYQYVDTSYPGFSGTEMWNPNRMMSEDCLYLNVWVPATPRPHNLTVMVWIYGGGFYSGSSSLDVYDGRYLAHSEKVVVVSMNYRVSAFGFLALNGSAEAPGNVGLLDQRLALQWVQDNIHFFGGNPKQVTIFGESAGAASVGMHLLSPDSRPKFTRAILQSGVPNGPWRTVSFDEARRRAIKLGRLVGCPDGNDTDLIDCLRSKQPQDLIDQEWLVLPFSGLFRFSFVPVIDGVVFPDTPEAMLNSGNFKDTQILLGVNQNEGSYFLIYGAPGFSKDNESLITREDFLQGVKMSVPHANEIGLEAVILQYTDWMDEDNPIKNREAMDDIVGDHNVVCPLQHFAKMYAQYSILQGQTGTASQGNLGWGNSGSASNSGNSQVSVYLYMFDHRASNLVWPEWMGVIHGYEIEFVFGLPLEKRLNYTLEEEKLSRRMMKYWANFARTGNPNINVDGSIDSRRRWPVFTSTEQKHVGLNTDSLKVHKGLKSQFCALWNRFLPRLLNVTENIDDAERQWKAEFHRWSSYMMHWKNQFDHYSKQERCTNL

CC(C)NCc1cccc2oc3cc(O)ccc3c12
IC50 [1]: 22.6 µM
IC50 [2]: 18.4 µM
Ratio IC50 [3]: 1.23

COc1ccc2c(c1)oc1cccc(CNC(C)C)c12
IC50 [1]: 11.6 µM
IC50 [2]: 13.5 µM
Ratio IC50 [3]: 0.86

Nc1c2c(nc3ccccc13)CCCC2 [TACRINE]
Activity [4]: 89.2 nmol/g
Activity [5]: 87.4 nmol/g
Activity [6]: 1800 µg/g
Activity [7]: 1821 µg/g
Activity [8]: 171 µg/g
Activity [9]: 170 µg/g
Activity [10]: 1457 µg/g
Activity [11]: 1480 µg/g
Activity [12]: 0.61 g
Activity [13]: 0.65 g
Activity [14]: 154 nmol/g
Activity [15]: 123 nmol/g
Activity [16]: 822 µg/g
Activity [17]: 824 µg/g
Activity [18]: 75.6 µg/g
Activity [19]: 79.9 µg/g
Activity [20]: 671 µg/g
Activity [21]: 665 µg/g
Activity [22]: 1.82 g
Activity [23]: 1.77 g
Activity [24]: 100 pmol/mg/min
Activity [25]: 134 pmol/mg/min
Activity [26]: 197 pmol/mg/min
Activity [27]: 207 pmol/mg/min
Activity [28]: 0.44 nmol/mg/min
Activity [29]: 0.6 nmol/mg/min
Activity [30]: 65.5 mg/mL
Activity [31]: 61.8 mg/mL
Activity [32]: 62 nmol/g
Activity [33]: 63.8 nmol/g
Activity [34]: 3173 µg/g
Activity [35]: 3378 µg/g
Activity [36]: 431 µg/g
Activity [37]: 418 µg/g
Activity [38]: 2310 µg/g
Activity [39]: 2542 µg/g
Activity [40]: 6.2 g
Activity [41]: 6.8 g
Activity [42]: 219 g
Activity [43]: 228 g
Activity [44]: Toxic
Time [45]: 237 s
Activity [46]: Toxic
